Reference: ChEMBL document CHEMBL1145212, “Fluorinated diaryl sulfides as serotonin transporter ligands: synthesis, structure-activity relationship study, and in vivo evaluation of fluorine-18-labeled compounds as PET imaging agents” (J Med Chem, 2005)

Tests used:
Details in all cases: tested as the 18F-labelled form
[1] = target: Sodium-dependent serotonin transporter (Rattus norvegicus) (UniProt P31652); test: Specific binding of [18F]AFA in rat striatum after GBR-12935 treatment; n=3; type: functional, tissue-based
Method in brief: (§1)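 Rats, three per group, were pretreated iv with blocker at 2 mg/kg in saline, or with saline as control, 10–15 min before tail-vein F-18 radioligand (about 20 µCi). Killed at 60 min and regional %ID/g determined. Specific binding = (region activity − cerebellum activity)/cerebellum activity; mean ± SD.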

[2] = target: Sodium-dependent serotonin transporter (Rattus norvegicus) (UniProt P31652); test: Specific binding of [18F]AFA in rat thalamus after GBR-12935 treatment; n=3; type: functional, tissue-based; method in brief: as §1
[3] = target: Sodium-dependent serotonin transporter (Rattus norvegicus) (UniProt P31652); test: Specific binding of [18F]-AFA in rat striatum after citalopram treatment; n=3; type: functional, tissue-based; method in brief: as §1
[4] = target: Sodium-dependent serotonin transporter (Rattus norvegicus) (UniProt P31652); test: Specific binding of [18F]-AFA in rat striatum after nisoxetine treatment; n=3; type: functional, tissue-based; method in brief: as §1
[5] = target: Sodium-dependent serotonin transporter (Rattus norvegicus) (UniProt P31652); test: Specific binding of [18F]AFA in rat thalamus after citalopram treatment; n=3; type: functional, tissue-based; method in brief: as §1
[6] = target: Sodium-dependent serotonin transporter (Rattus norvegicus) (UniProt P31652); test: Specific binding of [18F]AFA in rat thalamus after nisoxetine treatment; n=3; type: functional, tissue-based; method in brief: as §1
[7] = target: Sodium-dependent serotonin transporter (Rattus norvegicus) (UniProt P31652); test: Specific binding of [18F]AFA in rat hippocampus after GBR-12935 treatment; n=3; type: functional, tissue-based; method in brief: as §1
[8] = target: Sodium-dependent serotonin transporter (Rattus norvegicus) (UniProt P31652); test: Specific binding of [18F]AFA in rat hypothalamus after GBR-12935 treatment; n=3; type: functional, tissue-based; method in brief: as §1
[9] = target: Sodium-dependent serotonin transporter (Rattus norvegicus) (UniProt P31652); test: Specific binding of [18F]AFA in rat hippocampus after citalopram treatment; n=3; type: functional, tissue-based; method in brief: as §1
[10] = target: Sodium-dependent serotonin transporter (Rattus norvegicus) (UniProt P31652); test: Specific binding of [18F]AFA in rat hippocampus after nisoxetine treatment; n=3; type: functional, tissue-based; method in brief: as §1
[11] = target: Sodium-dependent serotonin transporter (Rattus norvegicus) (UniProt P31652); test: Specific binding of [18F]AFA in rat frontal cortex after GBR-12935 treatment; n=3; type: functional, tissue-based; method in brief: as §1
[12] = target: Sodium-dependent serotonin transporter (Rattus norvegicus) (UniProt P31652); test: Specific binding of [18F]AFA in rat hypothalamus after citalopram treatment; n=3; type: functional, tissue-based; method in brief: as §1
[13] = target: Sodium-dependent serotonin transporter (Rattus norvegicus) (UniProt P31652); test: Specific binding of [18F]AFA in rat hypothalamus after nisoxetine treatment; n=3; type: functional, tissue-based; method in brief: as §1
[14] = target: Sodium-dependent serotonin transporter (Rattus norvegicus) (UniProt P31652); test: Specific binding of [18F]AFA in rat frontal cortex after citalopram treatment; n=3; type: functional, tissue-based; method in brief: as §1
[15] = target: Sodium-dependent serotonin transporter (Rattus norvegicus) (UniProt P31652); test: Specific binding of [18F]AFA in rat frontal cortex after nisoxetine treatment; n=3; type: functional, tissue-based; method in brief: as §1
[16] = target: Sodium-dependent serotonin transporter (Rattus norvegicus) (UniProt P31652); test: Specific binding in rat hypothalamus at 10 min postinjection in vivo; type: functional, organism-based
Method in brief: (§2)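 Male Sprague-Dawley rats, n=3 per time point, received about 20 µCi of F-18 radioligand in saline iv by tail vein and were killed at 10–120 min. %ID/g was measured with decay and tail-residual correction. Hypothalamic specific binding = (%ID/g hypothalamus − %ID/g cerebellum)/%ID/g cerebellum; mean ± SD.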

[17] = target: Sodium-dependent serotonin transporter (Rattus norvegicus) (UniProt P31652); test: Specific binding in rat hypothalamus at 30 min postinjection in vivo; type: functional, organism-based; method in brief: as §2
[18] = target: Sodium-dependent serotonin transporter (Rattus norvegicus) (UniProt P31652); test: Specific binding in rat hypothalamus at 60 min postinjection in vivo; type: functional, organism-based; method in brief: as §2
[19] = target: Sodium-dependent serotonin transporter (Rattus norvegicus) (UniProt P31652); test: Specific binding in rat hypothalamus at 90 min postinjection in vivo; type: functional, organism-based; method in brief: as §2
[20] = target: Sodium-dependent serotonin transporter (Rattus norvegicus) (UniProt P31652); test: Specific binding in rat hypothalamus at 120 min postinjection in vivo; type: functional, organism-based; method in brief: as §2
Rattus norvegicus [21] = organism: Rattus norvegicus; test: Regional uptake of [18F]AFA in blood of rat pretreated with compound 7c; n=3; type: functional, organism-based
Rattus norvegicus [22] = organism: Rattus norvegicus; test: Regional uptake of [18F]AFA in striatum of rat pretreated with compound 7c; n=3; type: functional, organism-based
Rattus norvegicus [23] = organism: Rattus norvegicus; test: Regional uptake of [18F]AFA in thalamus of rat pretreated with compound 7c; n=3; type: functional, organism-based
Rattus norvegicus [24] = organism: Rattus norvegicus; test: Regional uptake of [18F]AFA in cerebellum of rat pretreated with compound 7c; n=3; type: functional, organism-based
Rattus norvegicus [25] = organism: Rattus norvegicus; test: Regional uptake of [18F]-AFA in blood of rat pretreated with compound GBR-12935; n=3; type: functional, organism-based
Method in brief: (§3)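 Male Sprague-Dawley rats, three per group, received blocker (2 mg/kg iv in saline) or saline only (controls) 10–15 min before about 20 µCi of tail-vein F-18 radioligand. Killed 60 min after tracer. Blood and brain regions weighed and gamma-counted. %ID/g was decay- and tail-corrected; mean ± SD.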

Rattus norvegicus [26] = organism: Rattus norvegicus; test: Regional uptake of [18F]AFA in hippocampus of rat pretreated with compound 7c; n=3; type: functional, organism-based
Rattus norvegicus [27] = organism: Rattus norvegicus; test: Regional uptake of [18F]AFA in hypothalamus of rat pretreated with compound 7c; n=3; type: functional, organism-based
Rattus norvegicus [28] = organism: Rattus norvegicus; test: Regional uptake of [18F]-AFA in blood of rat pretreated with compound citalopram; n=3; type: functional, organism-based; method in brief: as §3
Rattus norvegicus [29] = organism: Rattus norvegicus; test: Regional uptake of [18F]AFA in blood of rat pretreated with compound nisoxetine; n=3; type: functional, organism-based; method in brief: as §3
Rattus norvegicus [30] = organism: Rattus norvegicus; test: Regional uptake of [18F]-AFA in frontal cortex of rat pretreated with compound 7c; n=3; type: functional, organism-based
Rattus norvegicus [31] = organism: Rattus norvegicus; test: Regional uptake of [18F]-AFA in striatum of rat pretreated with compound GBR-12935; n=3; type: functional, organism-based; method in brief: as §3
Rattus norvegicus [32] = organism: Rattus norvegicus; test: Regional uptake of [18F]AFA in thalamus of rat pretreated with compound GBR-12935; n=3; type: functional, organism-based; method in brief: as §3
Rattus norvegicus [33] = organism: Rattus norvegicus; test: Regional uptake of [18F]AFA in striatum of rat pretreated with compound citalopram; n=3; type: functional, organism-based; method in brief: as §3
Rattus norvegicus [34] = organism: Rattus norvegicus; test: Regional uptake of [18F]AFA in striatum of rat pretreated with compound nisoxetine; n=3; type: functional, organism-based; method in brief: as §3
Rattus norvegicus [35] = organism: Rattus norvegicus; test: Regional uptake of [18F]AFA in thalamus of rat pretreated with compound citalopram; n=3; type: functional, organism-based; method in brief: as §3
Rattus norvegicus [36] = organism: Rattus norvegicus; test: Regional uptake of [18F]AFA in thalamus of rat pretreated with compound nisoxetine; n=3; type: functional, organism-based; method in brief: as §3
Rattus norvegicus [37] = organism: Rattus norvegicus; test: Regional uptake of [18F]AFA in hippocampus of rat pretreated with compound GBR-12935; n=3; type: functional, organism-based; method in brief: as §3
Rattus norvegicus [38] = organism: Rattus norvegicus; test: Regional uptake of [18F]AFA in cerebellum of rat pretreated with compound citalopram; n=3; type: functional, organism-based; method in brief: as §3
Rattus norvegicus [39] = organism: Rattus norvegicus; test: Regional uptake of [18F]AFA in cerebellum of rat pretreated with compound nisoxetine; n=3; type: functional, organism-based; method in brief: as §3
Rattus norvegicus [40] = organism: Rattus norvegicus; test: Regional uptake of [18F]AFA in hypothalamus of rat pretreated with compound GBR-12935; n=3; type: functional, organism-based; method in brief: as §3
Rattus norvegicus [41] = organism: Rattus norvegicus; test: Regional uptake of [18F]AFA in hippocampus of rat pretreated with compound citalopram; n=3; type: functional, organism-based; method in brief: as §3
Rattus norvegicus [42] = organism: Rattus norvegicus; test: Regional uptake of [18F]AFA in hippocampus of rat pretreated with compound nisoxetine; n=3; type: functional, organism-based; method in brief: as §3
Rattus norvegicus [43] = organism: Rattus norvegicus; test: Regional uptake of [18F]AFA in frontal cortex of rat pretreated with compound GBR-12935; n=3; type: functional, organism-based; method in brief: as §3
Rattus norvegicus [44] = organism: Rattus norvegicus; test: Regional uptake of [18F]-AFA in hypothalamus of rat pretreated with compound nisoxetine; n=3; type: functional, organism-based; method in brief: as §3
Rattus norvegicus [45] = organism: Rattus norvegicus; test: Regional uptake of [18F]AFA in frontal cortex of rat pretreated with compound citalopram; n=3; type: functional, organism-based; method in brief: as §3
Rattus norvegicus [46] = organism: Rattus norvegicus; test: Regional uptake of [18F]AFA in frontal cortex of rat pretreated with compound nisoxetine; n=3; type: functional, organism-based; method in brief: as §3
Rattus norvegicus [47] = organism: Rattus norvegicus; test: Regional uptake of [18F]AFA in cerebellum of rat pretreated with compound GBR-12935; n=3; type: functional, organism-based; method in brief: as §3
Rattus norvegicus [48] = organism: Rattus norvegicus; test: Regional uptake of [18F]AFA in hypothalamus of rat pretreated with compound citalopram; n=3; type: functional, organism-based; method in brief: as §3

Chain of Sodium-dependent serotonin transporter (Rattus norvegicus) (P31652 whole entry): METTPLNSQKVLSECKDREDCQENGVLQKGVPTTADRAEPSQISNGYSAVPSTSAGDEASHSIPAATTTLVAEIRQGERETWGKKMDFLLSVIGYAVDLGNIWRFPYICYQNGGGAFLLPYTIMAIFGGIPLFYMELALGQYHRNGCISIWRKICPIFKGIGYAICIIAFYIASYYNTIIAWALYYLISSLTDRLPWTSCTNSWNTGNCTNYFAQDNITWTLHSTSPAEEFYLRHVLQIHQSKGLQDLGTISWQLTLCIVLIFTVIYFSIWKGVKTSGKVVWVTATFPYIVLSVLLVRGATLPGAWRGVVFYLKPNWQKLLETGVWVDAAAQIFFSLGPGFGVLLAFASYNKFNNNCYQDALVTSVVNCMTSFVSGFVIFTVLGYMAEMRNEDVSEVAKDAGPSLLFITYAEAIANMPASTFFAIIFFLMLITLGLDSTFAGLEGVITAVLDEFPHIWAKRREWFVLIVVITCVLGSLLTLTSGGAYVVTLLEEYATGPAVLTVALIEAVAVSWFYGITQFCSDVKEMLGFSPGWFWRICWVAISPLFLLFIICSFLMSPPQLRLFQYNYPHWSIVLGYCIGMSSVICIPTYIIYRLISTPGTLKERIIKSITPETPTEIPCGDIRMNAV

## CN(C)Cc1ccccc1Sc1ccc(F)cc1N
[1]
  Specific binding: 2.56 %ID/g
[2]
  Specific binding: 4.57 %ID/g
[3]
  Specific binding: 0.6 %ID/g
[4]
  Specific binding: 2.45 %ID/g
[5]
  Specific binding: 0.98 %ID/g
[6]
  Specific binding: 3.53 %ID/g
[7]
  Specific binding: 2.21 %ID/g
[8]
  Specific binding: 4.3 %ID/g
[9]
  Specific binding: 0.81 %ID/g
[10]
  Specific binding: 1.96 %ID/g
[11]
  Specific binding: 2.81 %ID/g
[12]
  Specific binding: 0.65 %ID/g
[13]
  Specific binding: 3.82 %ID/g
[14]
  Specific binding: 0.64 %ID/g
[15]
  Specific binding: 2.88 %ID/g
[16]
  Specific binding: 0.89 %ID/g
[17]
  Specific binding: 2.23 %ID/g
[18]
  Specific binding: 4.09 %ID/g
[19]
  Specific binding (dimensionless ratio): 5.61
[20]
  Specific binding (dimensionless ratio): 4.92
Rattus norvegicus [21]
  Uptake: 0.07 %ID/g
Rattus norvegicus [22]
  Uptake: 0.12 %ID/g
Rattus norvegicus [23]
  Uptake: 0.15 %ID/g
Rattus norvegicus [24]
  Uptake: 0.06 %ID/g
Rattus norvegicus [25]
  Uptake: 0.09 %ID/g
Rattus norvegicus [26]
  Uptake: 0.13 %ID/g
Rattus norvegicus [27]
  Uptake: 0.13 %ID/g
Rattus norvegicus [28]
  Uptake: 0.08 %ID/g
Rattus norvegicus [29]
  Uptake: 0.1 %ID/g
Rattus norvegicus [30]
  Uptake: 0.14 %ID/g
Rattus norvegicus [31]
  Uptake: 0.28 %ID/g
Rattus norvegicus [32]
  Uptake: 0.36 %ID/g
Rattus norvegicus [33]
  Uptake: 0.1 %ID/g
Rattus norvegicus [34]
  Uptake: 0.31 %ID/g
Rattus norvegicus [35]
  Uptake: 0.13 %ID/g
Rattus norvegicus [36]
  Uptake: 0.47 %ID/g
Rattus norvegicus [37]
  Uptake: 0.28 %ID/g
Rattus norvegicus [38]
  Uptake: 0.06 %ID/g
Rattus norvegicus [39]
  Uptake: 0.09 %ID/g
Rattus norvegicus [40]
  Uptake: 0.43 %ID/g
Rattus norvegicus [41]
  Uptake: 0.11 %ID/g
Rattus norvegicus [42]
  Uptake: 0.28 %ID/g
Rattus norvegicus [43]
  Uptake: 0.33 %ID/g
Rattus norvegicus [44]
  Uptake: 0.48 %ID/g
Rattus norvegicus [45]
  Uptake: 0.11 %ID/g
Rattus norvegicus [46]
  Uptake: 0.36 %ID/g
Rattus norvegicus [47]
  Uptake: 0.09 %ID/g
Rattus norvegicus [48]
  Uptake: 0.1 %ID/g
